The record followed here is PubChem BioAssay AID463141 (The Scripps Research Institute Molecular Screening Center, 2010).

In all, about 330,000 compounds went through this assay and about 350 (0.11%) were called active. The entries come from a sample that favours actives as a whole. Values without a mark were called inactive.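 How the source made its calls: active means activation above the mean of all tested compounds plus 3 SD (cut at about 21% in these data); inactive means the rest.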

Caspase-3 (Homo sapiens), sequence (P42574 whole entry D9A/D28A/D175A): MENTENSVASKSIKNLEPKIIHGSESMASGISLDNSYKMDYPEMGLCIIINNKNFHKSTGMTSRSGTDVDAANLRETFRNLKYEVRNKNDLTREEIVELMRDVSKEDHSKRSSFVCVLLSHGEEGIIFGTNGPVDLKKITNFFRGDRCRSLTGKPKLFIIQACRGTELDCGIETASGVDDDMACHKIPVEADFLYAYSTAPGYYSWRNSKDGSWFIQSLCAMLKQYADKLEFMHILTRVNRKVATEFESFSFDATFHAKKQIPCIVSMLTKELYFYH

The assay has as its target Caspase-3 (Homo sapiens) (UniProt P42574). In words: activators of human procaspase-3 D3A mutant, primary screen, biochemical, absorbance, PC-3 D3A mutant, single concentration (AID 463141).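 Further: 0% = DMSO alone and 100% = DMSO wells spiked with extra 5 µM PC-3 D3A.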 As to conditions: recombinant procaspase-3 D3A, Ac-DEVD-pNA absorbance 405 nm; at 8.5 µM; active compounds read high. An outline of the steps:
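Evaluation: percent activation relative to control range; Material: Procaspase-3 D3A mutant, all three cleavage aspartates alanine; Compound: single dose, 8.5 µM nominal compound, 0.8% DMSO; Replication: one well per compound; Signal: absorbance at 405 nm, 0 and 120 min; Schedule: 1 h preincubation plus 2 h reaction at 25 °C.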
With `CCCc1nc2c(C)cc(-c3nc4ccccc4n3C)cc2n1Cc1ccc(-c2ccccc2C(=O)O)cc1`, the activation is 5.04%.

Turning to `Cn1cnc([N+](=O)[O-])c1Sc1n[nH]c(N)n1`, the activation is 6.6%.

Take `C[C@H](CO)N1C[C@H](C)[C@@H](CN(C)S(=O)(=O)c2ccc(F)cc2)Oc2ccc(NC(=O)CCC(F)(F)F)cc2C1=O`: the activation was 7.71%.

On to `COc1ccc(CCNC(=O)COC(=O)c2ccc[nH]c2=O)cc1`, for which the activation is 23.9% (active).

On to `CCc1c(C)c2ccc(OC3CCCCC3=O)cc2oc1=O` (stereo unspecified), for which the activation was 3.96%.

For `COC(=O)CN1C(=O)[C@H]2[C@@H](C3CC3)N3C(=O)CN(Cc4ccc(-c5ccccc5)cc4)C(=O)[C@@]3(Cc3ccccc3)[C@H]2C1=O`, the activation was 15.8%.

In the case of `Cc1ccc(C(=O)N2CCCC(c3ccccc3)=N2)cc1`, the activation was 3.86%.

For `COc1ccc(CCNC(=O)COC(=O)C2CC2C)cc1` (stereo unspecified), the activation is 9.52%.

Consider `CC(=O)c1ccc(NC(=O)C(C)N(C)CC(=O)Nc2ccccc2Cl)cc1` (stereo unspecified), for which the activation was -3.65%.

In the case of `CCCNC(=O)CN(Cc1ccccc1F)S(=O)(=O)c1ccc(C)cc1`, the activation was 4.46%.

Consider `CC(C)C(=O)N1CCN(c2nc(-c3ccccc3)c3c(c2C#N)CC(C)(C)OC3)CC1`, for which the activation is 5.16%.

For the molecule `COC(=O)c1sc(N)c(C(=O)OC)c1COC(=O)CNS(=O)(=O)c1ccc(C)cc1`, the activation was 3.17%.

For the molecule `C=CCNc1nc(Nc2ccc(Cl)cc2)nc(OC)n1`, the activation is 3.18%.

For the molecule `Cc1[nH]n(C(N)=S)c(=O)c1N=Nc1ccc(Cl)cc1Cl`, the activation is -2.96%.

`COc1ccc(C2CC(c3cccs3)=NN2c2ccc(F)cc2)cc1OC` (stereo unspecified): the activation is -19.4%.

For `Cc1cccc(C)c1N1C(=O)CN(Cc2ccccc2)C1=S`, the activation was -3%.

Consider `O=C(NCc1ccccn1)Nc1ccc(Cl)cc1`, for which the activation was -0.71%.

For `O=C1c2ccccc2C(O)N1Cc1ccccc1Cl` (stereo unspecified), the activation was -2.13%.

Consider `COc1ccc2sc(-c3ccc(N(C)C)cc3)c(C#CCO)c2c1`, for which the activation is 21.1%.

Take `COc1ccc2nc(NC(=O)NC3CCCCC3)sc2c1`: the activation is -1.14%.

With `NC(=O)c1nsc(C(=O)N(CCCN2CCOCC2)C(C(=O)NC2CCCCC2)c2ccc(Cl)cc2)c1N` (stereo unspecified), the activation is -8.01%.

In the case of `Cc1cc(F)ccc1S(=O)(=O)Nc1ccc(C(=O)N(C)Cc2ccco2)cc1`, the activation is 12.5%.

Turning to `CC1(C)Cc2c(C#N)c(SCc3nc4ccccc4[nH]3)nc(N3CCOCC3)c2CO1`, the activation was 30.9% (active).

Regarding `CN1CCN(CCNC(=O)Nc2ccccc2[N+](=O)[O-])CC1`, the activation was 4.28%.

For `CN(CCc1ccccn1)C(=O)c1ccc(OC2CCN(CCc3ccccc3)CC2)cc1`, the activation was -3.49%.

Take `COc1cc(C(=O)NC2CCN(Cc3ccccc3)CC2)cc(Cl)c1OC(C)C`: the activation is 4.82%.

Take `CCc1ccc2oc(-c3ccc(N)cc3)nc2c1`: the activation is 5.03%.

`Cc1c(S(=O)(=O)N2CC(C)CC(C)C2)c(=O)n(C)c(=O)n1C` (stereo unspecified): the activation is -6.15%.

`O=C(Nc1ccccc1Cl)/C(Cl)=C(\Cl)S(=O)c1ccccc1` (stereo unspecified): the activation was -26.7%.

Consider `c1ccc2cc(CCCc3cc4ccccc4cn3)ncc2c1`, for which the activation is -5.39%.

With `CCN(Cc1ccccc1)S(=O)(=O)c1cc(C(=O)O)ccc1OC`, the activation is 5.66%.

For `COCc1c(C(=O)N/N=C\c2cccnc2)nnn1-c1nonc1N`, the activation is 0.8%.

Take `CCOc1ccccc1NC(=O)C1CCCN(S(=O)(=O)c2ccccc2)C1` (stereo unspecified): the activation is 2.37%.

With `COc1ccc2sc(-c3ccc(S(C)(=O)=O)cc3)c(C#Cc3cncn3C)c2c1`, the activation was -7.99%.

Take `O=C(CCCn1c(=O)c2sccc2n(CC(=O)NCC2CCCO2)c1=O)NCc1ccco1` (stereo unspecified): the activation was 3.97%.

For `CC(=O)N1Cc2ccccc2CC1C(=O)O` (stereo unspecified), the activation is 2.69%.

On to `c1cnc(N2CCN(c3ccc4ccccc4n3)CC2)nc1`, for which the activation was 2.75%.

As to `COc1ccc(CNC(=O)c2ccc(NS(=O)(=O)c3ccc4[nH]c(=O)[nH]c4c3)cc2)cc1OC`, the activation is -5.34%.

With `NC(=O)c1ccccc1N=Cc1ccc2ccccc2c1`, the activation was 9.74%.

As to `CCC(C)[C@H](NC(=O)N1CCn2c1nc1ccccc12)C(=O)NCc1ccc(OC)cc1` (stereo partly specified), the activation is 9.75%.

For `COc1ccc(NS(=O)(=O)c2ccc(C)c(C(=O)N(C)Cc3ccc(OC)cc3OC)c2)cc1`, the activation was 10.5%.
